Reference: ChEMBL document CHEMBL1156500, “Characterization of the metabolic activation of hepatitis C virus nucleoside inhibitor beta-D-2'-Deoxy-2'-fluoro-2'-C-methylcytidine (PSI-6130) and identification of a novel active 5'-triphosphate species” (J Biol Chem, 2007)

Assays:
Assay type in all cases: ADME, cell-based
Conditions in all cases: hepatocytes
[1] = system: Hepatocyte; assay: Drug uptake in human hepatocyte at 2 uM after 24 hrs assessed as 1-((2R,3R,4R,5R)-3-fluoro-4-hydroxy-5-(hydroxymethyl)-3-methyl-tetrahydrofuran-2-yl)pyrimidine-2,4(1H,3H)-dione tri phosphate level per 10^6 cells
Outline: (§1)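 Primary human hepatocytes from 3 donors were plated on collagen and recovered for ≥18 h. They were exposed for 24 h, in duplicate, to 0–250 μM drug: 3H-labelled material diluted with unlabelled compound. Total intracellular radioactivity and individual phosphates were measured in methanol extracts by SAX HPLC with radiometric detection. Results are pmol/10^6 cells, mean ± S.D.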

[2] = system: Hepatocyte; assay: Drug uptake in human hepatocyte at 10 uM after 24 hrs assessed as 1-((2R,3R,4R,5R)-3-fluoro-4-hydroxy-5-(hydroxymethyl)-3-methyl-tetrahydrofuran-2-yl)pyrimidine-2,4(1H,3H)-dione tri phosphate level per 10^6 cells; outline: as §1
[3] = system: Hepatocyte; assay: Drug uptake in human hepatocyte at 25 uM after 24 hrs assessed as 1-((2R,3R,4R,5R)-3-fluoro-4-hydroxy-5-(hydroxymethyl)-3-methyl-tetrahydrofuran-2-yl)pyrimidine-2,4(1H,3H)-dione tri phosphate level per 10^6 cells; outline: as §1
[4] = system: Hepatocyte; assay: Drug uptake in human hepatocyte at 50 uM after 24 hrs assessed as 1-((2R,3R,4R,5R)-3-fluoro-4-hydroxy-5-(hydroxymethyl)-3-methyl-tetrahydrofuran-2-yl)pyrimidine-2,4(1H,3H)-dione tri phosphate level per 10^6 cells; outline: as §1
[5] = system: Hepatocyte; assay: Drug uptake in human hepatocyte at 100 uM after 24 hrs assessed as 1-((2R,3R,4R,5R)-3-fluoro-4-hydroxy-5-(hydroxymethyl)-3-methyl-tetrahydrofuran-2-yl)pyrimidine-2,4(1H,3H)-dione tri phosphate level per 10^6 cells; outline: as §1
[6] = system: Hepatocyte; assay: Drug uptake in human hepatocyte at 250 uM after 24 hrs assessed as 1-((2R,3R,4R,5R)-3-fluoro-4-hydroxy-5-(hydroxymethyl)-3-methyl-tetrahydrofuran-2-yl)pyrimidine-2,4(1H,3H)-dione tri phosphate level per 10^6 cells; outline: as §1
[7] = system: Hepatocyte; assay: Drug uptake in human hepatocyte at 2 uM after 16 hrs assessed as 1-((2R,3R,4R,5R)-3-fluoro-4-hydroxy-5-(hydroxymethyl)-3-methyl-tetrahydrofuran-2-yl)pyrimitrine-2,4(1H,3H)-trione tri phosphate level per 10^6 cells
Outline: (§2)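 Primary human hepatocytes from 4 donors were plated at 1.5 million cells/well on collagen and recovered for ≥18 h. They were dosed with 3H-labelled drug at 2 μM (10 μCi/ml) for 1–72 h, in duplicate, at 37°C. Cold 60% methanol extracts were run on SAX ion-exchange HPLC with radiometric detection and compared with reference standards. Results are pmol/10^6 cells, mean ± S.D.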

[8] = system: Hepatocyte; assay: Drug uptake in human hepatocyte at 2 uM after 24 hrs assessed as 1-((2R,3R,4R,5R)-3-fluoro-4-hydroxy-5-(hydroxymethyl)-3-methyl-tetrahydrofuran-2-yl)[…] tri phosphate level per 10^6 cells; outline: as §2
[9] = system: Hepatocyte; assay: Drug uptake in human hepatocyte at 2 uM after 48 hrs assessed as 1-((2R,3R,4R,5R)-3-fluoro-4-hydroxy-5-(hydroxymethyl)-3-methyl-tetrahydrofuran-2-yl)pyrimitrine-2,4(1H,3H)-trione tri phosphate level per 10^6 cells; outline: as §2
[10] = system: Hepatocyte; assay: Drug uptake in human hepatocyte at 2 uM after 72 hrs assessed as 1-((2R,3R,4R,5R)-3-fluoro-4-hydroxy-5-(hydroxymethyl)-3-methyl-tetrahydrofuran-2-yl)[…] tri phosphate level per 10^6 cells; outline: as §2
[11] = system: Hepatocyte; assay: Drug uptake in human hepatocyte at 2 uM after 24 hrs assessed per 10^6 cells
[12] = system: Hepatocyte; assay: Drug uptake in human hepatocyte at 10 uM after 24 hrs assessed per 10^6 cells; outline: as §1
[13] = system: Hepatocyte; assay: Drug uptake in human hepatocyte at 25 uM after 24 hrs assessed per 10^6 cells; outline: as §1
[14] = system: Hepatocyte; assay: Drug uptake in human hepatocyte at 50 uM after 24 hrs assessed per 10^6 cells; outline: as §1
[15] = system: Hepatocyte; assay: Drug uptake in human hepatocyte at 2 uM after 24 hrs assessed as 4-amino-1-((2R,3R,4R,5R)-3-fluoro-4-hydroxy-5-(hydroxymethyl)-3-methyl-tetrahydrofuran-2-yl)pyrimidin-2(1H)-one di phosphate level per 10^6 cells; outline: as §1
[16] = system: Hepatocyte; assay: Drug uptake in human hepatocyte at 10 uM after 24 hrs assessed as 4-amino-1-((2R,3R,4R,5R)-3-fluoro-4-hydroxy-5-(hydroxymethyl)-3-methyl-tetrahydrofuran-2-yl)pyrimidin-2(1H)-one di phosphate level per 10^6 cells; outline: as §1
[17] = system: Hepatocyte; assay: Drug uptake in human hepatocyte at 25 uM after 24 hrs assessed as 4-amino-1-((2R,3R,4R,5R)-3-fluoro-4-hydroxy-5-(hydroxymethyl)-3-methyl-tetrahydrofuran-2-yl)pyrimidin-2(1H)-one di phosphate level per 10^6 cells; outline: as §1
[18] = system: Hepatocyte; assay: Drug uptake in human hepatocyte at 50 uM after 24 hrs assessed as 4-amino-1-((2R,3R,4R,5R)-3-fluoro-4-hydroxy-5-(hydroxymethyl)-3-methyl-tetrahydrofuran-2-yl)pyrimidin-2(1H)-one di phosphate level per 10^6 cells; outline: as §1
[19] = system: Hepatocyte; assay: Drug uptake in human hepatocyte at 100 uM after 24 hrs assessed as 4-amino-1-((2R,3R,4R,5R)-3-fluoro-4-hydroxy-5-(hydroxymethyl)-3-methyl-tetrahydrofuran-2-yl)pyrimidin-2(1H)-one di phosphate level per 10^6 cells; outline: as §1
[20] = system: Hepatocyte; assay: Drug uptake in human hepatocyte at 250 uM after 24 hrs assessed as 4-amino-1-((2R,3R,4R,5R)-3-fluoro-4-hydroxy-5-(hydroxymethyl)-3-methyl-tetrahydrofuran-2-yl)pyrimidin-2(1H)-one di phosphate level per 10^6 cells; outline: as §1
[21] = system: Hepatocyte; assay: Drug uptake in human hepatocyte at 2 uM after 24 hrs assessed as 1-((2R,3R,4R,5R)-3-fluoro-4-hydroxy-5-(hydroxymethyl)-3-methyl-tetrahydrofuran-2-yl)pyrimidine-2,4(1H,3H)-dione di phosphate level per 10^6 cells; outline: as §1
[22] = system: Hepatocyte; assay: Drug uptake in human hepatocyte at 10 uM after 24 hrs assessed as 1-((2R,3R,4R,5R)-3-fluoro-4-hydroxy-5-(hydroxymethyl)-3-methyl-tetrahydrofuran-2-yl)pyrimidine-2,4(1H,3H)-dione di phosphate level per 10^6 cells; outline: as §1
[23] = system: Hepatocyte; assay: Drug uptake in human hepatocyte at 25 uM after 24 hrs assessed as 1-((2R,3R,4R,5R)-3-fluoro-4-hydroxy-5-(hydroxymethyl)-3-methyl-tetrahydrofuran-2-yl)pyrimidine-2,4(1H,3H)-dione di phosphate level per 10^6 cells; outline: as §1
[24] = system: Hepatocyte; assay: Drug uptake in human hepatocyte at 50 uM after 24 hrs assessed as 1-((2R,3R,4R,5R)-3-fluoro-4-hydroxy-5-(hydroxymethyl)-3-methyl-tetrahydrofuran-2-yl)pyrimidine-2,4(1H,3H)-dione di phosphate level per 10^6 cells; outline: as §1

Drug uptake [1]: 2.4 pmol | Drug uptake [2]: 9.6 pmol | Drug uptake [3]: 21.7 pmol | Drug uptake [4]: 34.9 pmol | Drug uptake [5]: 71.2 pmol | Drug uptake [6]: 84 pmol | Drug uptake [7]: 0.6 pmol | Drug uptake [8]: 1.3 pmol | Drug uptake [9]: 2 pmol | Drug uptake [10]: 2 pmol | Drug uptake [11]: 34.5 pmol | Drug uptake [12]: 165.5 pmol | Drug uptake [13]: 439.1 pmol | Drug uptake [14]: 847.9 pmol | Drug uptake [15]: 0.3 pmol | Drug uptake [16]: 2.4 pmol | Drug uptake [17]: 3.4 pmol | Drug uptake [18]: 8.2 pmol | Drug uptake [19]: 13.4 pmol | Drug uptake [20]: 19.6 pmol | Drug uptake [21]: 0.9 pmol | Drug uptake [22]: 4.8 pmol | Drug uptake [23]: 9.5 pmol | Drug uptake [24]: 20.3 pmol
SMILES: C[C@@]1(F)[C@H](O)[C@@H](CO)O[C@H]1n1ccc(N)nc1=O
